Reference: ChEMBL document CHEMBL2021852 (ACS Med Chem Lett, 2011)
Values belong to the compound of their own block, whether it stands above or below them. Activity calls are given as the source filed them. The rule behind the calls is not given here.

Legend:
[1] = Oral bioavailability in rat at 8 mg/kg; format: ADME, organism-based; details: in vivo
Method in brief: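 Rats given compound as the fumarate salt, intravenously and by mouth in separate arms. Oral AUC(0–t), IV half-life, IV clearance, Vss and F were tabulated. The oral dose was 8.0 mg/kg, paired with an IV dose of 1.6 mg/kg.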

[2] = Oral bioavailability in cynomolgus monkey at 1 mg/kg; format: ADME, organism-based, Macaca fascicularis; details: in vivo
Method in brief: (§1)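 Compounds were dosed as fumarate salts in separate intravenous and oral arms. Oral AUC(0–t), IV half-life, IV clearance, Vss and oral bioavailability (F) were derived from the plasma levels.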

[3] = Half life in cynomolgus monkey at 1 mg/kg, iv; format: ADME, organism-based, Macaca fascicularis; set-up: dose 1 mg/kg, route intravenous; details: in vivo; method in brief: as §1
[4] = Volume of distribution at steady state in rat at 1.6 mg/kg, iv and 8 mg/kg, po; format: ADME, organism-based; details: in vivo, read-out: Vdss; method in brief: as §1
[5] = AUC (0 to t) in rat at 8 mg/kg, po; format: ADME, organism-based; set-up: dose 8 mg/kg, route oral; details: plasma; method in brief: as §1
[6] = AUC (0 to t) in cynomolgus monkey at 1 mg/kg, po; format: ADME, organism-based, Macaca fascicularis; set-up: dose 1 mg/kg, route oral; details: plasma; method in brief: as §1
[7] = Half life in rat at 1.6 mg/kg, iv; format: ADME, organism-based; set-up: dose 1.6 mg/kg, route intravenous; details: in vivo; method in brief: as §1
[8] = Volume of distribution at steady state in cynomolgus monkey at 1 mg/kg, iv and 1 mg/kg, po; format: ADME, organism-based, Macaca fascicularis; details: in vivo, read-out: Vdss; method in brief: as §1
[9] = Clearance in rat at 1.6 mg/kg, iv; format: ADME, organism-based; set-up: dose 1.6 mg/kg, route intravenous; details: in vivo; method in brief: as §1
[10] = Volume of distribution at steady state in rat at 0.8 mg/kg, iv and 4 mg/kg, po; format: ADME, organism-based; details: in vivo, read-out: Vdss; method in brief: as §1
[11] = Half life in rat at 0.8 mg/kg, iv; format: ADME, organism-based; set-up: dose 0.8 mg/kg, route intravenous; details: in vivo; method in brief: as §1
[12] = AUC (0 to t) in rat at 4 mg/kg, po; format: ADME, organism-based; set-up: dose 4 mg/kg, route oral; details: plasma; method in brief: as §1
[13] = Clearance in rat at 0.8 mg/kg, iv; format: ADME, organism-based; set-up: dose 0.8 mg/kg, route intravenous; details: in vivo; method in brief: as §1
[14] = Oral bioavailability in rat at 4 mg/kg; format: ADME, organism-based; details: in vivo; method in brief: as §1
[15] = molecular target: T1, Renin (Homo sapiens, UniProt P00797); test: Inhibition of renin in human plasma assessed as formation of angiotensin1 product after 90 mins by competitive radioimmunoassay
T1 sequence (P00797 whole entry): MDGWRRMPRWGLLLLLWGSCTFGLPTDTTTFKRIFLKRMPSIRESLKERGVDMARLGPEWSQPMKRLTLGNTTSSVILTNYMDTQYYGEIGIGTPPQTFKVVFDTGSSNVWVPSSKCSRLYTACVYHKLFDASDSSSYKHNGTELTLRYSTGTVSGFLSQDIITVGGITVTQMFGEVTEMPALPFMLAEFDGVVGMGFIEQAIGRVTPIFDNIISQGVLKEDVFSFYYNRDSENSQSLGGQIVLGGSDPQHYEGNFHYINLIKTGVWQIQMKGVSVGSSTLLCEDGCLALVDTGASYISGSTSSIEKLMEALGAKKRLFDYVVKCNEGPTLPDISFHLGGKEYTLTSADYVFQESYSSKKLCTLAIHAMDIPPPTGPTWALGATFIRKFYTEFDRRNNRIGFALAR
Method in brief: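 IC50 for renin inhibition determined in the presence of human plasma; each value is the average of at least two replicates.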

[16] = molecular target: Cytochrome P450 3A4 (Homo sapiens, UniProt P08684); test: Inhibition of CYP3A4 using testosterone as substrate in human liver microsome for 20 mins by HPLC analysis; format: ADME, microsomes
Method in brief: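 CYP3A4 inhibition measured in human liver microsomes; IC50 is the average of at least two replicates.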

[17] = molecular target: T1, Renin; test: Inhibition of human recombinant renin using H-Asp-Arg-Val-Tyr-Ile-His-Pro-Phe-His-Leu-Val-Ile-His-Asn-OH as substrate assessed as formation of angiotensin1 product after 2 hrs by competive radioimmunoassay
Method in brief: (§2)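 Purified recombinant human renin measured in buffer; each value is the average of at least two replicates.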

[18] = molecular target: T1, Renin; test: Inhibition of human recombinant renin using DABCYL-gamma-Abu-Ile-His-Pro-Phe-His-Leu-Val-Ile-His-Thr-EDANS as substrate for 60 mins by fluorimetry; method in brief: as §2
[19] = Oral bioavailability in cynomolgus monkey at 2 mg/kg; format: ADME, organism-based, Macaca fascicularis; details: in vivo; method in brief: as §1
[20] = Clearance in rat at […], iv; format: ADME, organism-based; set-up: dose 1.5 mg/kg, route intravenous; details: in vivo
[21] = Oral bioavailability in rat at 8.2 mg/kg; format: ADME, organism-based; details: in vivo; method in brief: as §1
[22] = Half life in rat at […], iv; format: ADME, organism-based; set-up: dose 1.5 mg/kg, route intravenous; details: in vivo
[23] = Volume of distribution at steady state in cynomolgus monkey at 1 mg/kg, iv and 2 mg/kg, po; format: ADME, organism-based, Macaca fascicularis; details: in vivo, read-out: Vdss; method in brief: as §1
[24] = AUC (0 to t) in cynomolgus monkey at 2 mg/kg, po; format: ADME, organism-based, Macaca fascicularis; set-up: dose 2 mg/kg, route oral; details: plasma; method in brief: as §1
[25] = Clearance in cynomolgus monkey at 1 mg/kg, iv; format: ADME, organism-based, Macaca fascicularis; set-up: dose 1 mg/kg, route intravenous; details: in vivo; method in brief: as §1
[26] = AUC (0 to t) in rat at 8.2 mg/kg, po; format: ADME, organism-based; set-up: dose 8.2 mg/kg, route oral; details: plasma; method in brief: as §1
[27] = Volume of distribution at steady state in rat at […], iv and 8.2 mg/kg, po; format: ADME, organism-based; details: in vivo, read-out: Vdss
[28] = molecular target: Cathepsin D (Homo sapiens) (UniProt P07339); test: Inhibition of human cathepsin D using Mca-GKPILFFRLK(Dnp)-D-Arg-NH2 as substrate at 10 uM incubated for 10 mins prior to substrate addition measured for 1 hr by FRET analysis
[29] = system: Rattus norvegicus; test: Antihypertensive activity in double transgenic rat expressing human renin assessed as reduction in mean arterial blood pressure at 10 mg/kg, po after 24 hrs; format: functional, organism-based; set-up: dose 10 mg/kg; details: Artery
Method in brief: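 Double transgenic rats expressing human renin and angiotensinogen, with severe hypertension dependent on human renin, received 10 mg/kg orally. Mean arterial pressure was followed over time, including at t = 24 h.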

[30] = molecular target: T2, Cathepsin E (Homo sapiens) (UniProt P14091); test: Inhibition of human recombinant cathepsin E using Mca-GKPILFFRLK(Dnp)-D-Arg-NH2 as substrate at 10 uM incubated for 10 mins prior to substrate addition measured for 1 hr by FRET analysis
T2 sequence (whole entry): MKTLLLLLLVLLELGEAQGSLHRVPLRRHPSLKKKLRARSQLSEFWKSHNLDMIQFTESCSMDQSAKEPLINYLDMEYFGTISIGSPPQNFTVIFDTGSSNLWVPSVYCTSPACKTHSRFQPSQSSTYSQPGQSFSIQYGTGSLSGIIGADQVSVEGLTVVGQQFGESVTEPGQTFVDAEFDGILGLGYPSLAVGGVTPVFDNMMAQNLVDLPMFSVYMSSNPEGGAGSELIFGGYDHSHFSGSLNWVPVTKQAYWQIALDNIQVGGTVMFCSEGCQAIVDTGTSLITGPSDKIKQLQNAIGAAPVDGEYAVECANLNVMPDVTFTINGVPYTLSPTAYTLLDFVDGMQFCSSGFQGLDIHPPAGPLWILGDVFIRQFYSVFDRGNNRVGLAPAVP

[31] = molecular target: Beta-secretase 1 (Homo sapiens) (UniProt P56817); test: Inhibition of BACE using SEVNLDAEFK(Dnp)NH2 as substrate at 10 uM incubated for 10 mins prior to substrate addition measured for 1 hr by FRET analysis
Chain of Beta-secretase 1 (Homo sapiens) (P56817 whole entry): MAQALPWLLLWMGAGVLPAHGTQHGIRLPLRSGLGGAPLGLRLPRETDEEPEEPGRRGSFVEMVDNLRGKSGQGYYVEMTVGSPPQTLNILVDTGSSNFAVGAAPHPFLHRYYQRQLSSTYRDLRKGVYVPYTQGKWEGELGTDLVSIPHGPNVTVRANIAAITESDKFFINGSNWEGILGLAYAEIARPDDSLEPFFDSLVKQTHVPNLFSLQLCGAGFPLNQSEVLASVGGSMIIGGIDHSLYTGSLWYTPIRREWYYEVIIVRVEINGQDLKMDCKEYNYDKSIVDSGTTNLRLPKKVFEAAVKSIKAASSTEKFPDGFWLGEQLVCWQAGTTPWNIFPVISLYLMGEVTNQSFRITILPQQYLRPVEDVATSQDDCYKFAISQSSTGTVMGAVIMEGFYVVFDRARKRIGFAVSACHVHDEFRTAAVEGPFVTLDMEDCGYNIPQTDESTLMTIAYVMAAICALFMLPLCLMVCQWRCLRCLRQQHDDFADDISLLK

Chain of Cytochrome P450 3A4 (P08684 whole entry): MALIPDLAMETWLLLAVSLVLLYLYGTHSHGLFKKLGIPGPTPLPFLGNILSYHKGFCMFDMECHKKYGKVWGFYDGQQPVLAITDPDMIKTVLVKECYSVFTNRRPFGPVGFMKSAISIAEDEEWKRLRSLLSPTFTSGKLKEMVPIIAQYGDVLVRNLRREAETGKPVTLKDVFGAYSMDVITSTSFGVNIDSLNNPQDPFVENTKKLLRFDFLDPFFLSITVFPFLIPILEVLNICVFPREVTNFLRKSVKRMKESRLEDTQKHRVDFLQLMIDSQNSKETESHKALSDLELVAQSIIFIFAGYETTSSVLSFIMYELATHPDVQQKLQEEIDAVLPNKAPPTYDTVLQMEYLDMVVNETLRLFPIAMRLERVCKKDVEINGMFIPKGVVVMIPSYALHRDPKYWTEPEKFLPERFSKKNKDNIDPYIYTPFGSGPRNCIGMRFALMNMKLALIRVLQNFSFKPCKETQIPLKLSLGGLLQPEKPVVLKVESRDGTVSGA
Chain of Cathepsin D (Homo sapiens) (P07339 65-162 limits assumed): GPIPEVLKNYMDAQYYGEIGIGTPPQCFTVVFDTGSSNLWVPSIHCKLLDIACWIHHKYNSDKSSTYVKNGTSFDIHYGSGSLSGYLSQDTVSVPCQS
Chain of Cathepsin D (Homo sapiens) (P07339 169-412 limits assumed): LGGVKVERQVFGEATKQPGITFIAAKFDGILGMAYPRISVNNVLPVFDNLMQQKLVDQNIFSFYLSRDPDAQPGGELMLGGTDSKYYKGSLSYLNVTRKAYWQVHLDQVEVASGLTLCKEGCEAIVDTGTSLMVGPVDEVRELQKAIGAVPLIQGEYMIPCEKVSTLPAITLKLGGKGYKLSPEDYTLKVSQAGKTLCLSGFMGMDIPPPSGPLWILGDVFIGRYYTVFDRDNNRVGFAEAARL

bioavailability [1]: 9.4%
bioavailability [2]: 9.9%
half-life [3]: 1400 min
Vd [4]: 19 L/kg
AUC(0-t) [5]: 301 ng·h/mL
AUC(0-t) [6]: 130 ng·h/mL
half-life [7]: 972 min
Vd [8]: 9.8 L/kg
clearance [9]: 36 mL/min/kg
Structure (SMILES): CNC[C@H](CC1CCCCC1)NC(=O)N1CCC[C@@H]([C@@H](OCCNC(=O)OC)c2cccc(Cl)c2)C1.O=C(O)/C=C/C(=O)O

Vd [10]: 101 L/kg
half-life [11]: 2.12 days
AUC(0-t) [12]: 269 ng·h/mL
clearance [13]: 47 mL/min/kg
bioavailability [14]: 29.5%
Structure (SMILES): COCCCC[C@@](O)(c1cccc(Cl)c1F)[C@@H]1CCCN(C(=O)NC[C@@H](N)CC2CCCCC2)C1.O=C(O)/C=C/C(=O)O

IC50 [15]: 9.4 nM
IC50 [18]: 0.73 nM
Structure (SMILES): CNC[C@H](CC1CCCCC1)NC(=O)N1CCC[C@@H]([C@@](O)(CCCCOC)c2cccc(Cl)c2F)C1

Second part, the compound before the results:

Structure (SMILES): CNC[C@H](CC1CCOCC1)NC(=O)N1CCC[C@@H]([C@@H](OCCNC(=O)OC)c2cccc(Cl)c2)C1
IC50 [15]: 13.1 nM
IC50 [16]: > 30 µM
IC50 [17]: 1.7 nM
IC50 [18]: 6.2 nM

Structure (SMILES): CNC[C@H](C[C@H]1CCCOC1)NC(=O)N1CCC[C@@H]([C@@H](OCCNC(=O)OC)c2cccc(Cl)c2)C1
IC50 [15]: 0.48 nM
IC50 [16]: 28 µM
IC50 [17]: 0.42 nM
IC50 [18]: 0.56 nM

Structure (SMILES): CNC[C@H](C[C@H]1CCCOC1)NC(=O)N1CCC[C@@H]([C@@H](OCCNC(=O)OC)c2cccc(Cl)c2)C1.O=C(O)/C=C/C(=O)O
bioavailability [19]: 5.3%
clearance [20]: 48 mL/min/kg
half-life [3]: 840 min
bioavailability [21]: 7.5%
half-life [22]: 1100 min
Vd [23]: 5 L/kg
AUC(0-t) [24]: 172 ng·h/mL
clearance [25]: 9.5 mL/min/kg
AUC(0-t) [26]: 167 ng·h/mL
Vd [27]: 39 L/kg

Structure (SMILES): CNC[C@@H](NC(=O)N1CCC[C@@H]([C@@H](OCCNC(=O)OC)c2cccc(Cl)c2)C1)[C@@H](O)C1CCCCC1
IC50 [15]: 1.06 nM
IC50 [16]: 7.1 µM
IC50 [17]: 0.15 nM
IC50 [18]: 0.33 nM

Structure (SMILES): CN[C@H](CNC(=O)N1CCC[C@@H]([C@@H](OCCNC(=O)OC)c2cccc(Cl)c2)C1)C[C@H]1CCCOC1
inhibition [28]: < 10%
Activity [29]: Active
inhibition [30]: < 10%
inhibition [31]: < 10%
